{"data": "Measured values from different studies", "target": "Mitogen-activated protein kinase kinase kinase kinase 5 (MAP4K5, Homo sapiens, UniProt Q9Y4K4)"}
{"Compound": "Clc1ccc(Nc2nnc(Cc3ccncc3)c3ccccc23)cc1", "assay": "cell-free assay", "conditions": "0.5 µM", "measurement": "remaining signal", "result": "101%"}
{"Compound": "O=C(Nc1cnn(-c2csc(C(=O)NC3COC3)c2)c1)Nc1ccccc1Cl", "assay": "enzyme activity, inhibitor", "conditions": "5 µM", "measurement": "remaining activity", "result": "99.1%"}
{"Compound": "COc1ccnn2ncc(-c3ccnc(N(C)C)n3)c12", "assay": "binding", "conditions": "1 µM", "measurement": "remaining binding", "result": "100%"}
{"Compound": "Nc1ncnc2occ(-c3ccc(NC(=O)Nc4cc(C(F)(F)F)ccc4F)cc3)c12", "assay": "cell-free assay, inhibitor", "conditions": "20 µM", "measurement": "remaining signal", "result": "0%"}
{"Compound": "COc1ccc(COc2ccc(Cc3cnc(N)nc3N)cc2OC)cc1", "assay": "cell-free assay", "conditions": "0.5 µM", "measurement": "remaining signal", "result": "97.4%"}
{"Compound": "COCCOc1nc(-c2ccc(Cl)nc2)nc2c1CN(C(=O)c1ncn3ccccc13)CC2", "assay": "cell-free assay, competition with immobilised ligand", "conditions": "0.1 µM", "measurement": "remaining binding", "result": "91%"}
{"Compound": "CC(C)(C)c1nc(-c2cccc(NS(=O)(=O)c3c(F)cccc3F)c2F)c(-c2ccnc(N)n2)s1", "assay": "enzyme activity, inhibitor, radiometric", "conditions": "1 µM", "measurement": "remaining activity", "result": "90%"}
{"Compound": "CC(C)(O)[C@H]1CC[C@H](Nc2ccc3ncc(-c4cccc(C(F)(F)F)c4)n3n2)CC1", "assay": "enzyme activity, inhibitor", "conditions": "1 µM", "measurement": "remaining activity", "result": "83.2%"}
{"Compound": "FC(F)(F)Oc1cccc(-c2cnc3ccc(-c4ccncc4)nn23)c1", "assay": "enzyme activity, inhibitor, radiometric", "conditions": "1 µM", "measurement": "activity vs control", "result": "110%"}
{"Compound": "c1ccc(N2CCN(Cc3nc4ccccc4[nH]3)CC2)nc1", "assay": "binding, competition with immobilised ligand", "conditions": "1 µM", "measurement": "remaining binding", "result": "100%"}
{"Compound": "CN1CC(Oc2cnc(C#N)cc2-c2ccn3nc(NC(=O)C4CC4)cc3c2)C1", "assay": "enzyme activity, inhibitor", "conditions": "1 µM", "measurement": "inhibition", "result": "4%"}
{"Compound": "Cc1ccc(C(=O)NCc2ccsc2)cc1C#Cc1cn(C(C)C)c2ncnc(N)c12", "assay": "enzyme activity, inhibitor", "conditions": "1 µM", "measurement": "activity vs control", "result": "7%"}
{"Compound": "CNC(=O)Nc1ccc2c(c1)CC[C@@]21OC(=O)N(CC(=O)N(Cc2ccc(F)cc2)[C@@H](C)C(F)(F)F)C1=O", "assay": "cell-free assay, competition with immobilised ligand", "conditions": "1 µM", "measurement": "remaining binding", "result": "88%"}
{"Compound": "COc1cc2ncnc(Nc3ccc(Oc4ccccc4)cc3C)c2cc1OC", "assay": "enzyme activity, inhibitor", "conditions": "1 µM", "measurement": "inhibition", "result": "38%"}
{"Compound": "C[C@@H]1CN(c2cc(-c3n[nH]c4ccc(OC5(C)CC5)cc34)ncn2)C[C@H](C)O1", "assay": "cell-free assay, competition with immobilised ligand", "conditions": "0.1 µM", "measurement": "remaining binding", "result": "100%"}
{"Compound": "COc1cc(Cl)c(C(=O)N[C@@H](CN[C@H]2CC[C@@H](N)CC2)Cc2ccc(C#N)cc2)cc1-c1ccc(CN[C@H](C)c2ccc(C)cc2)o1", "assay": "enzyme activity, inhibitor", "conditions": "1 µM", "measurement": "remaining activity", "result": "113%"}
{"Compound": "CNCc1ccccc1-c1csc([C@H](C)Nc2nc(C)nc3cc(OC)c(OC)cc23)c1", "assay": "cell-free assay, competition with immobilised ligand", "conditions": "1 µM", "measurement": "remaining binding", "result": "100%"}
{"Compound": "O=C1NC(=O)c2cc(Nc3ccc(F)cc3)c(Nc3ccc(F)cc3)cc21", "assay": "cell-free assay", "conditions": "0.5 µM", "measurement": "remaining signal", "result": "89.5%"}
